From ChEMBL document CHEMBL1126770, “2,5-Dimethoxy congeners of (+)-and (-)-3-(3-hydroxyphenyl)-N-n- propylpiperidine” (1993)

Legend:
[1] = system: Rattus norvegicus; assay: DA2 antagonist activity was tested by its ability to decrease the heart rate in anesthetized rat at 1000 ug/kg; assay type: functional
Summary of the method: (§1)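 Urethane-anaesthetised (900 mg/kg ip) Sprague-Dawley rats received iv cumulative doses via the femoral vein, at 0.48 log10 steps once responses had been stable ≥5 min. Heart rate came from a cardiotachometer triggered by the femoral arterial pulse, as decrease in beats/min. n = 3 rats per compound; mean ± SD.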

[2] = system: Rattus norvegicus; assay: DA2 antagonist activity was tested by the duration of onset of action of cardiovascular response at 1000 ug/kg; Insufficient sample for statistical treatment; assay type: functional, Heart
[3] = system: Rattus norvegicus; assay: DA2 antagonist activity was tested by its to decrease the heart rate in anesthetized rat at 1000 ug/kg; assay type: functional; summary of the method: as §1
[4] = system: Rattus norvegicus; assay: DA2 antagonist activity was tested by its to decrease the heart rate in anesthetized rat at 3000 ug/kg; assay type: functional; summary of the method: as §1
[5] = system: Rattus norvegicus; assay: DA2 antagonist activity was tested by its to decrease the heart rate in anesthetized rat at 300 ug/kg; assay type: functional; summary of the method: as §1
[6] = system: Rattus norvegicus; assay: DA2 antagonist activity was tested by the duration of onset of action of cardiovascular response at 1000 ug/kg; assay type: functional, Heart
Summary of the method: (§2)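 In anaesthetised Sprague-Dawley rats (urethane 900 mg/kg ip), cumulative iv doses at 0.48 log10 intervals were given via the femoral vein after ≥5 min of stable responses. Duration of hypotension and bradycardia (min) was taken from femoral arterial pressure and pulse-triggered heart rate recordings. Three rats per compound; mean ± SD.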

[7] = system: Rattus norvegicus; assay: DA2 antagonist activity was tested by its ability to decrease the arterial pressure in anesthetized rat at 3000 ug/kg; assay type: functional, Artery
Summary of the method: (§3)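 Sprague-Dawley rats under urethane anaesthesia (900 mg/kg ip), with a femoral vein cannula for drug. Compound given iv as cumulative doses spaced 0.48 log10 units apart, each after responses had been stable ≥5 min. Mean arterial pressure was recorded from the femoral artery via a transducer, as decrease in mmHg. Three rats per compound; mean ± SD.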

[8] = system: Rattus norvegicus; assay: DA2 antagonist activity was tested by the duration of onset of action of cardiovascular response at 300 ug/kg; assay type: functional, Heart; summary of the method: as §2
[9] = system: Rattus norvegicus; assay: DA2 antagonist activity was tested by the duration of onset of action of cardiovascular response at 3000 ug/kg; assay type: functional, Heart; summary of the method: as §2
[10] = system: Rattus norvegicus; assay: DA2 antagonist activity was tested by its ability to decrease the arterial pressure in anesthetized rat at 300 ug/kg; assay type: functional, Artery; summary of the method: as §3
[11] = system: Rattus norvegicus; assay: DA2 antagonist activity was tested by its ability to decrease the heart rate in anesthetized rat at 10 ug/kg; assay type: functional; summary of the method: as §1
[12] = system: Rattus norvegicus; assay: DA2 antagonist activity was tested by the duration of onset of action of cardiovascular response at 100 ug/kg; assay type: functional, Heart; summary of the method: as §2
[13] = system: Rattus norvegicus; assay: DA2 antagonist activity was tested by its ability to decrease the arterial pressure in anesthetized rat at 10 ug/kg; assay type: functional, Artery; summary of the method: as §3
[14] = system: Rattus norvegicus; assay: DA2 antagonist activity was tested by the duration of onset of action of cardiovascular response at 30 ug/kg; assay type: functional, Heart; summary of the method: as §2
[15] = system: Rattus norvegicus; assay: DA2 antagonist activity was tested by its ability to decrease the heart rate in anesthetized rat at 100 ug/kg; assay type: functional; summary of the method: as §1
[16] = system: Rattus norvegicus; assay: DA2 antagonist activity was tested by its ability to decrease the heart rate in anesthetized rat at 30 ug/kg; assay type: functional; summary of the method: as §1
[17] = system: Rattus norvegicus; assay: DA2 antagonist activity was tested by its ability to decrease the arterial pressure in anesthetized rat at 100 ug/kg; assay type: functional, Artery; summary of the method: as §3
[18] = system: Rattus norvegicus; assay: DA2 antagonist activity was tested by the duration of onset of action of cardiovascular response at 10 ug/kg; assay type: functional, Heart; summary of the method: as §2
[19] = system: Rattus norvegicus; assay: DA2 antagonist activity was tested by its ability to decrease the arterial pressure in anesthetized rat at 30 ug/kg; assay type: functional, Artery; summary of the method: as §3
[20] = system: Rattus norvegicus; assay: DA2 antagonist activity was tested by its ability to decrease the heart rate in anesthetized rat at 3000 ug/kg; assay type: functional; summary of the method: as §1
[21] = system: Rattus norvegicus; assay: DA2 antagonist activity was tested by its ability to decrease the arterial pressure in anesthetized rat at […] ug/kg; assay type: functional, Artery; summary of the method: as §3
[22] = system: Rattus norvegicus; assay: DA2 antagonist activity was tested by its ability to decrease the heart rate in anesthetized rat at 300 ug/kg; assay type: functional; summary of the method: as §1

`CCCN1CCCC(c2cc(OC)ccc2OC)C1` (single isomer, unassigned; (+)) was tested, and the “Decrease in heart rate” value [1] was 30 beats min-1 and the Duration of action [2] was 18 min.
For `CCCN1CCCC(c2cc(OC)ccc2OC)C1` (racemic), the “Decrease in heart rate” value [3] was 35 beats min-1, the “Decrease in heart rate” value [4] was 45 beats min-1 and the “Decrease in heart rate” value [5] was 17 beats min-1. It also gave a Duration of action [6] of 8 min, a Decrease in pressure [7] of 23 mmHg and a Duration of action [8] of 5 min. For the same compound, the Duration of action [9] was 13 min and the Decrease in pressure [10] was 10 mmHg.
For `CCCN1CCC[C@H](c2cccc(O)c2)C1`, the “Decrease in heart rate” value [11] was 13 beats min-1, the Duration of action [12] was 14 min and the Decrease in pressure [13] was 5 mmHg. The Duration of action [14] was 10 min, the “Decrease in heart rate” value [15] was 44 beats min-1 and the “Decrease in heart rate” value [16] was 37 beats min-1. It also gave a Decrease in pressure [17] of 23 mmHg, a Duration of action [18] of 6 min and a Decrease in pressure [19] of 16 mmHg.
In the case of `CCCN1CCCC(c2cc(OC)ccc2OC)C1` (single isomer, unassigned; (-)), the “Decrease in heart rate” value [20] is reported as 45 beats min-1, the “Decrease in heart rate” value [1] is reported as 40 beats min-1 and the Decrease in pressure [21] is reported as 27 mmHg. The Duration of action [6] was 5 min, the Duration of action [8] was 2 min and the “Decrease in heart rate” value [22] was 10 beats min-1. The Duration of action [9] was 10 min and the Decrease in pressure [10] was 15 mmHg.
